Results published in article PMC7581536 (Journal of pharmaceutical and biomedical analysis, 2020).

Tests used:
[1] = system: KDM5A; settings: secondary targets KDM4D/4B/4A/6B/4C; ref [18], [20]–[21]; cited from earlier work
[2] = system: HIV-1; settings: T cell lines, via inhibition of SHMT2; ref [23]; cited from earlier work
[3] = Pharmacokinetic study of JIB-04 in rats after i.v. and oral administration; assay type: in vivo, rat
Outline: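 Male adult SD rats with jugular vein cannulas. IV: single 5 mg/kg via jugular vein (n=5) as aqueous suspension in 12.5% cremophor EL/12.5% DMSO; blood at 2 min–24 h. Oral: single 15 mg/kg (n=6); blood at 5 min–24 h. Heparinised plasma (4000 rpm, 15 min) held at −80°C. 20 µL plasma precipitated with ACN (5 ng/mL IS, 0.1% acetic acid); UHPLC-MS/MS MRM; non-compartmental analysis per rat.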

[4] = Stability of stock solutions; assay type: physicochemical; settings: stock solution (DMSO/ACN or ACN), 6 months at −20°C
Outline: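 Test compound stock at 2 mg/mL: 10 mg dissolved in 0.5 mL DMSO, then diluted with ACN. Internal standard stock at 100 µg/mL in ACN. Both kept at −20°C for 6 months.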

[5] = Stability of JIB-04 in rat plasma; assay type: in vitro ADME; settings: for RE (deviation from nominal concentration) / Calculated Concentration Mean ± SD: rat plasma; for Calculated Concentration Mean ± SD: n=6
Outline: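 Blank rat plasma spiked to 0.5, 1, 50 and 800 ng/mL, six replicates per condition. Held 18 h on bench at room temperature, 24 h in auto-sampler tray, or 3 months at −80°C. Freeze-thaw: three cycles of 2–3 h room-temperature thaw and 12–24 h at −80°C. Quantified against a same-day calibration curve; accuracy as RE%, precision as CV%.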

[6] = Non-specific binding to plastic centrifuge tubes; assay type: physicochemical; settings: neat solution, water as matrix
[7] = system: KDMs; settings: ref [18]–[19]; cited from earlier work
[8] = rats, oral 15 mg/kg, n=6, NCA (apparent)
[9] = auto-sampler (10 °C 24hr), nominal 0.5 ng/mL
[10] = auto-sampler (10 °C 24hr), nominal 1 ng/mL
[11] = auto-sampler (10 °C 24hr), nominal 50 ng/mL
[12] = auto-sampler (10 °C 24hr), nominal 800 ng/mL
[13] = bench top (18hr, RT), nominal 0.5 ng/mL
[14] = bench top (18hr, RT), nominal 1 ng/mL
[15] = bench top (18hr, RT), nominal 50 ng/mL
[16] = bench top (18hr, RT), nominal 800 ng/mL
[17] = long-term (−80 °C, 3 months), nominal 0.5 ng/mL
[18] = long-term (−80 °C, 3 months), nominal 1 ng/mL
[19] = long-term (−80 °C, 3 months), nominal 50 ng/mL
[20] = long-term (−80 °C, 3 months), nominal 800 ng/mL

## Clc1ccc(N/N=C(\c2ccccc2)c2ccccn2)nc1 [JIB-04]
[1]
  inhibitory activity against KDM5A: maximal inhibitory activity
[2]
  block of HIV-1 Tat expression, transactivation, and virus replication: potently and selectively blocks
[3]; rat plasma, i.v. and oral samples
  concentrations in pharmacokinetic samples: 2 to 6000 ng/mL
[3]; rats, i.v. 5 mg/kg, after 24 h
  plasma concentration: 3.0 ± 1.0 ng/mL
[3]; rats, i.v. 5 mg/kg, at 2 min
  plasma concentration: 5270 ± 527.2 ng/mL
[3]; rats, i.v. 5 mg/kg, n=5, NCA
  AUC 0→24: 3661.6 ± 371.4 ng·h/mL
  AUC 0→inf: 3678.2 ± 369.0 ng·h/mL
  CL: 22.845 ± 2.362 mL/min/kg
  Half-life: 3.70 ± 0.5 h
  MRT: 2.6 ± 0.3 h
  Vd: 7.3576 ± 1.5306 L/kg
[3]; rats, i.v. samples, 5 min
  E/Z ratio in plasma: 72
[3]; rats, i.v. samples, 2 h
  E/Z ratio in plasma: 27
[3]; rats, i.v. samples, 24 h
  E/Z ratio in plasma: 0.6
[3]; rats, oral 15 mg/kg
  time to reach Cmax (range among subjects): 0.5 ~ 4 h
[3]; rats, oral 15 mg/kg vs i.v. 5 mg/kg
  oral bioavailability (F): 44.4%
[3]; rats, oral 15 mg/kg, n=6, NCA
  AUC 0→24: 4880.8 ± 1015.3 ng·h/mL
  AUC 0→inf: 4904.7 ± 1019.7 ng·h/mL
  Cmax: 812.7 ± 201.2 ng/mL
  Half-life: 3.2 ± 0.2 h
  MRT: 4.4 ± 0.3 h
  Tmax: 1.5 ± 1.4 h
[3]; [8]
  CL: 53.903 ± 1.27 mL/min/kg
  Vd: 14.9234 ± 3.6699 L/kg
[3]; rats, oral 15 mg/kg, within 5 min
  plasma concentration: 122.9 ± 51.0 ng/mL
[3]; rats, oral samples, 5 min
  E/Z ratio in plasma: 40
[3]; rats, oral samples, 2 h
  E/Z ratio in plasma: 9
[3]; rats, oral samples, 24 h
  E/Z ratio in plasma: 2.3
[4]
  stability of stock solution: stable
[5]; [9]
  RE (deviation from nominal concentration): −3.2%
  Calculated Concentration Mean ± SD: 0.48 ± 0.01 ng/mL
[5]; [10]
  RE (deviation from nominal concentration): −3.5%
  Calculated Concentration Mean ± SD: 0.97 ± 0.06 ng/mL
[5]; [11]
  RE (deviation from nominal concentration): −2.7%
  Calculated Concentration Mean ± SD: 48.6 ± 3.3 ng/mL
[5]; [12]
  RE (deviation from nominal concentration): −0.1%
  Calculated Concentration Mean ± SD: 799.0 ± 17.5 ng/mL
[5]; [13]
  RE (deviation from nominal concentration): 1.6%
  Calculated Concentration Mean ± SD: 0.51 ± 0.02 ng/mL
[5]; [14]
  RE (deviation from nominal concentration): −6.9%
  Calculated Concentration Mean ± SD: 0.93 ± 0.05 ng/mL
[5]; [15]
  RE (deviation from nominal concentration): −6.4%
  Calculated Concentration Mean ± SD: 46.8 ± 0.7 ng/mL
[5]; [16]
  RE (deviation from nominal concentration): 2.4%
  Calculated Concentration Mean ± SD: 819.0 ± 26.0 ng/mL
[5]; freeze and thaw (−80 °C to RT), nominal 0.5 ng/mL
  RE (deviation from nominal concentration): 1.4%
[5]; freeze and thaw (−80 °C to RT), nominal 1 ng/mL
  RE (deviation from nominal concentration): −0.8%
[5]; freeze and thaw (−80 °C to RT), nominal 50 ng/mL
  RE (deviation from nominal concentration): −2.1%
[5]; freeze and thaw (−80 °C to RT), nominal 800 ng/mL
  RE (deviation from nominal concentration): −0.9%
[5]; freeze and thaw (−80 °C to RT), three cycles, nominal 0.5 ng/mL
  Calculated Concentration Mean ± SD: 0.51 ± 0.01 ng/mL
[5]; freeze and thaw (−80 °C to RT), three cycles, nominal 1 ng/mL
  Calculated Concentration Mean ± SD: 0.99 ± 0.03 ng/mL
[5]; freeze and thaw (−80 °C to RT), three cycles, nominal 50 ng/mL
  Calculated Concentration Mean ± SD: 49.0 ± 1.3 ng/mL
[5]; freeze and thaw (−80 °C to RT), three cycles, nominal 800 ng/mL
  Calculated Concentration Mean ± SD: 793.0 ± 16.2 ng/mL
[5]; [17]
  RE (deviation from nominal concentration): −6.7%
  Calculated Concentration Mean ± SD: 0.47 ± 0.02 ng/mL
[5]; [18]
  RE (deviation from nominal concentration): −6.9%
  Calculated Concentration Mean ± SD: 0.93 ± 0.05 ng/mL
[5]; [19]
  RE (deviation from nominal concentration): −5.6%
  Calculated Concentration Mean ± SD: 47.2 ± 1.3 ng/mL
[5]; [20]
  RE (deviation from nominal concentration): −6.9%
  Calculated Concentration Mean ± SD: 745.0 ± 20.8 ng/mL
[5]; stored at −80 °C for as long as 3 months
  storage stability of plasma samples: without apparent alteration
[5]; under the experimental conditions (Table 4)
  degradation in rat plasma: no significant degradation
[6]
  non-specific binding to plastic centrifuge tubes: strongly binding

## Clc1ccc(NN=C(c2ccccc2)c2ccccn2)nc1 (single isomer, unassigned) [Z-isomer]
[7]
  activity against KDMs: inactive
